Results as given in ChEMBL document CHEMBL3588763, “Styryl-N-phenyl-N'-(2-chloroethyl)ureas and styrylphenylimidazolidin-2-ones as new potent microtubule-disrupting agents using combretastatin A-4 as model” (Eur J Med Chem, 2015).
Activity calls are given as the source filed them. No cut-off for these calls is given here.

Tests used:
M21 [1] = assay: Induction of microtubule depolymerization and cytoskeleton disruption in human M21 cells at 10 nM after 16 hrs by immunofluorescence assay
M21 [2] = assay: Antiproliferative activity against human M21 cells assessed as cell growth inhibition after 48 hrs by sulforhodamine B assay; format: functional, cell-based; conditions: M21, 48 h
Procedure, shortened: (§1)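 NCI-style SRB screen with minor changes. Cells seeded per well in DMEM with 5% FBS: HT-29 4.0 x 10^3, M21 3.0 x 10^3, MCF-7 2.5 x 10^3, HT-1080 2.5 x 10^3. After 24 h, serially diluted drug was added at 50 µM to 1 nM final, DMSO <0.5%, for 48 h. Fixed with cold TCA, stained with SRB, read at 530–568 nm against plates fixed on treatment day. At least two experiments in triplicate, CV <10%.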

M21 [3] = assay: Induction of cell cycle arrest in human M21 cells assessed as cells accumulation at G0/G1 phase at 10 nM after 24 hrs by flow cytometry (reference value: 54.5%); format: functional
MCF7 = assay: Antiproliferative activity against human MCF7 cells assessed as cell growth inhibition after 48 hrs by sulforhodamine B assay; format: functional, cell-based; conditions: MCF7, 48 h
Procedure, shortened: as §1

[4] = biological target: T1, Tubulin beta (Homo sapiens) (UniProt P68371+Q9H4B7+Q13509+P04350+Q3ZCM7+P07437+Q13885+Q9BVA1+Q9BUF5+A6NNZ2); assay: Inhibition of N,N-ethylene-bis(iodoacetamide) binding to Tubulin beta colchicines-binding site in human M21 cells assessed as adduct formation at 910 nM by Western blot analysis; format: cell-based
M21 [5] = assay: Induction of cell cycle arrest in human M21 cells assessed as cells accumulation at G2/M phase at 10 nM after 24 hrs by flow cytometry (reference value: 22.1%); format: functional
HT-29 = assay: Antiproliferative activity against human HT-29 cells assessed as cell growth inhibition after 48 hrs by sulforhodamine B assay; format: functional, cell-based; conditions: HT-29, 48 h
Procedure, shortened: as §1

M21 [6] = assay: Induction of cell cycle arrest in human M21 cells assessed as cells accumulation at S phase at 10 nM after 24 hrs by flow cytometry (reference value: 22.2%); format: functional
M21 [7] = assay: Induction of cell cycle arrest in human M21 cells assessed as cells accumulation at subG1 phase at 10 nM after 24 hrs by flow cytometry (reference value: 1.2%); format: functional
[8] = biological target: T1, Tubulin beta (Homo sapiens); assay: Inhibition of N,N-ethylene-bis(iodoacetamide) binding to Tubulin beta colchicines-binding site in human M21 cells assessed as adduct formation at 410 nM by Western blot analysis; format: cell-based
[9] = Antiproliferative activity against human HT1080 cells assessed as cell growth inhibition after 48 hrs by sulforhodamine B assay; format: functional, cell-based; conditions: HT-1080, 48 h
[10] = biological target: T1, Tubulin beta (Homo sapiens); assay: Inhibition of N,N-ethylene-bis(iodoacetamide) binding to Tubulin beta colchicines-binding site in human M21 cells assessed as adduct formation at 2500 nM by Western blot analysis; format: cell-based
M21 [11] = assay: Induction of cell cycle arrest in human M21 cells assessed as cells accumulation at G0/G1 phase at 24 nM after 24 hrs by flow cytometry (reference value: 54.5%); format: functional
M21 [12] = assay: Induction of cell cycle arrest in human M21 cells assessed as cells accumulation at S phase at 24 nM after 24 hrs by flow cytometry (reference value: 22.2%); format: functional
M21 [13] = assay: Induction of microtubule depolymerization and cytoskeleton disruption in human M21 cells at 24 nM after 24 hrs by immunofluorescence assay; format: functional, cell-based
M21 [14] = assay: Induction of cell cycle arrest in human M21 cells assessed as cells accumulation at G2/M phase at 24 nM after 24 hrs by flow cytometry (reference value: 22.1%); format: functional
M21 [15] = assay: Induction of cell cycle arrest in human M21 cells assessed as cells accumulation at subG1 phase at 24 nM after 24 hrs by flow cytometry (reference value: 1.2%); format: functional
M21 [16] = assay: Induction of cell cycle arrest in human M21 cells assessed as cells accumulation at G2/M phase at 46 nM after 24 hrs by flow cytometry (reference value: 22.1%); format: functional
M21 [17] = assay: Induction of cell cycle arrest in human M21 cells assessed as cells accumulation at S phase at 46 nM after 24 hrs by flow cytometry (reference value: 22.2%); format: functional
M21 [18] = assay: Induction of microtubule depolymerization and cytoskeleton disruption in human M21 cells at 46 nM after 16 hrs by immunofluorescence assay
M21 [19] = assay: Induction of cell cycle arrest in human M21 cells assessed as cells accumulation at G0/G1 phase at 46 nM after 24 hrs by flow cytometry (reference value: 54.5%); format: functional
M21 [20] = assay: Induction of cell cycle arrest in human M21 cells assessed as cells accumulation at subG1 phase at 46 nM after 24 hrs by flow cytometry (reference value: 1.2%); format: functional
M21 [21] = assay: Induction of cell cycle arrest in human M21 cells assessed as cells accumulation at G2/M phase at 4100 nM after 24 hrs by flow cytometry (reference value: 22.1%); format: functional
[22] = biological target: T1, Tubulin beta (Homo sapiens); assay: Binding affinity to Tubulin beta in human M21 cells assessed as tubulin acylation at 8200 nM after 24 hrs by electrophoretic mobility shift assay
M21 [23] = assay: Induction of cell cycle arrest in human M21 cells assessed as cells accumulation at S phase at 4100 nM after 24 hrs by flow cytometry (reference value: 22.2%); format: functional
M21 [24] = assay: Induction of cell cycle arrest in human M21 cells assessed as cells accumulation at subG1 phase at 4100 nM after 24 hrs by flow cytometry (reference value: 1.2%); format: functional
M21 [25] = assay: Induction of microtubule depolymerization and cytoskeleton disruption in human M21 cells at 4100 nM after 16 hrs by immunofluorescence assay
M21 [26] = assay: Induction of cell cycle arrest in human M21 cells assessed as cells accumulation at G0/G1 phase at 4100 nM after 24 hrs by flow cytometry (reference value: 54.5%); format: functional
M21 [27] = assay: Induction of cell cycle arrest in human M21 cells assessed as cells accumulation at subG1 phase at 760 nM after 24 hrs by flow cytometry (reference value: 1.2%); format: functional
M21 [28] = assay: Induction of cell cycle arrest in human M21 cells assessed as cells accumulation at G0/G1 phase at 760 nM after 24 hrs by flow cytometry (reference value: 54.5%); format: functional
M21 [29] = assay: Induction of cell cycle arrest in human M21 cells assessed as cells accumulation at G2/M phase at 760 nM after 24 hrs by flow cytometry (reference value: 22.1%); format: functional
[30] = biological target: T1, Tubulin beta (Homo sapiens); assay: Binding affinity to Tubulin beta in human M21 cells assessed as tubulin acylation at 1500 nM after 24 hrs by electrophoretic mobility shift assay; format: cell-based
[31] = biological target: T1, Tubulin beta (Homo sapiens); assay: Binding affinity to Tubulin beta in human M21 cells assessed as tubulin acylation at 3100 nM after 24 hrs by electrophoretic mobility shift assay; format: cell-based
M21 [32] = assay: Induction of microtubule depolymerization and cytoskeleton disruption in human M21 cells at 760 nM after 16 hrs by immunofluorescence assay
M21 [33] = assay: Induction of cell cycle arrest in human M21 cells assessed as cells accumulation at S phase at 760 nM after 24 hrs by flow cytometry (reference value: 22.2%); format: functional
[34] = biological target: T1, Tubulin beta (Homo sapiens); assay: Inhibition of N,N-ethylene-bis(iodoacetamide) binding to Tubulin beta colchicines-binding site in human M21 cells assessed as adduct formation at 100000 nM by Western blot analysis; format: cell-based

Compound	IC50 (M21 [2]) [nM]	IC50 (MCF7) [nM]	IC50 (HT-29) [nM]	IC50 [9] [nM]	other results
COc1cc(/C=C\c2ccc(N3CCNC3=O)cc2)cc(OC)c1OC	2.4	2.6	1.7	2.3	Activity (M21 [1]): Active; Activity (M21 [3]): 4.2%; inhibition [4]: Active; Activity (M21 [5]): 84.6%; Activity (M21 [6]): 6.1%; Activity (M21 [7]): 5.1%; inhibition [8]: Active; inhibition [10]: Active
COc1cc2c(c(OC)c1OC)-c1ccc(OC)c(=O)cc1[C@@H](NC(C)=O)CC2 [COLCHICINE]					Activity (M21 [11]): 27.9%; Activity (M21 [12]): 11.8%; Activity (M21 [13]): Active; Activity (M21 [14]): 57.9%; Activity (M21 [15]): 2.4%
Cc1cc(C)cc(/C=C\c2ccc(N3CCNC3=O)cc2)c1	10	23	8.4	15	Activity (M21 [16]): 78.4%; inhibition [4]: Active; Activity (M21 [17]): 8%; Activity (M21 [18]): Active; inhibition [8]: Active; Activity (M21 [19]): 5.4%; inhibition [10]: Active; Activity (M21 [20]): 8.2%
Cc1cc(C)cc(/C=C/c2ccc(NC(=O)NCCCl)cc2)c1	> 20000	19000	11000	> 20000	
CCNC(=O)Nc1ccc(/C=C\c2cc(C)cc(C)c2)cc1	16000	17000	11000	15000	
O=C1NCCN1c1ccc(/C=C/c2cccc(Cl)c2)cc1	19000	20000	17000	> 20000	
COc1cc(/C=C\c2ccc(NC(=O)NCCCl)cc2)cc(OC)c1OC	950	1400	680	1400	Activity (M21 [21]): 85.5%; Activity [22]: Active; Activity (M21 [23]): 5.8%; Activity (M21 [24]): 4.8%; Activity (M21 [25]): Active; Activity (M21 [26]): 3.9%
O=C(NCCCl)Nc1ccc(/C=C\c2cccc(Cl)c2)cc1	170	200	130	170	Activity (M21 [27]): 2.2%; Activity (M21 [28]): 2.1%; Activity (M21 [29]): 92%; Activity [30]: Active; Activity [31]: Active; Activity (M21 [32]): Active; Activity (M21 [33]): 3.7%
Cc1cc(C)cc(/C=C/c2ccc(N3CCNC3=O)cc2)c1	17000	16000	14000	> 20000	
COc1cc(/C=C/c2ccc(N3CCNC3=O)cc2)cc(OC)c1OC	550	540	370	400	inhibition [34]: Active
